In ChEMBL document CHEMBL5661979, “Pharmacological inhibition of BMK1 suppresses tumor growth through promyelocytic leukemia protein” (Cancer Cell, 2010) one finds inhibition and IC50 data, which are given here for one compound.

Where only a bound is given, the exact number is not on record here.

The nature of experiment [1]: Inhibition of CDK5/PRKX/PRKY in human HeLa cells lysate at 10 uM pre incubated for 15 mins followed by ADP acyl phosphate probe addition and measured after 10 mins by LC-MS/MS analysis relative to control. The conditions noted are these: 25 min, condition cancer. The essentials:
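KiNativ profiling in HeLa lysate (5 mg/mL total protein). Lysate incubated 15 min with inhibitor at 50, 10, 2, 0.8 or 0 μM. ATP or ADP acylphosphate probe then added (5 μM final) and reacted 10 min. Reaction stopped with urea and analysed by targeted MS, using up to four fragment ions per kinase peptide-probe conjugate. % inhibition taken against untreated lysate. Run in duplicate.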

Experiment [2] deals with T1, Mitogen-activated protein kinase kinase kinase 7 (Homo sapiens) (UniProt O43318).
T1 sequence (whole entry): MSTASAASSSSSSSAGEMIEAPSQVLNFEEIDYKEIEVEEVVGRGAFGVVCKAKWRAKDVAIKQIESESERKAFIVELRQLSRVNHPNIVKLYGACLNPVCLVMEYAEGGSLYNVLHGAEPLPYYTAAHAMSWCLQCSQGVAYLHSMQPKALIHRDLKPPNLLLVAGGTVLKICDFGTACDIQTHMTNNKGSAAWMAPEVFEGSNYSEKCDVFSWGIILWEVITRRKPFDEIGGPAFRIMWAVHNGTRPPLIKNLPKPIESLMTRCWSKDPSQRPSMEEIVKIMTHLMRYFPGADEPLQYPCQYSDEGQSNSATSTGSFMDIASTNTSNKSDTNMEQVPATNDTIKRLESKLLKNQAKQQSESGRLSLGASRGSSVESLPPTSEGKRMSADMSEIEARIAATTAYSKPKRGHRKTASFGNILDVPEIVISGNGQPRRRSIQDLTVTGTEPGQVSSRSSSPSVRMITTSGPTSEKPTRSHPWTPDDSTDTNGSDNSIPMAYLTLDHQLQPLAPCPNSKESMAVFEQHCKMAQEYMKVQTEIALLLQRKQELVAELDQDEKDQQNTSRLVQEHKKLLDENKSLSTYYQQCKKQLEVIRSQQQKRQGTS
As to the kind of experiment: Inhibition of TAK1 in human HeLa cells lysate at 2 uM pre incubated for 15 mins followed by ATP acyl phosphate probe addition and measured after 10 mins by LC-MS/MS analysis relative to control. Format: subcellular. To be noted: time 25.0 min.

The target in experiment [3] is Dual specificity mitogen-activated protein kinase kinase 6 (Homo sapiens, UniProt P52564). As to the kind of experiment: Inhibition of MAP2K6 in human HeLa cells lysate pre incubated for 15 mins followed by ADP acyl phosphate probe addition and measured after 10 mins by LC-MS/MS analysis. Format: subcellular.
Sequence of Dual specificity mitogen-activated protein kinase kinase 6 (P52564 whole entry): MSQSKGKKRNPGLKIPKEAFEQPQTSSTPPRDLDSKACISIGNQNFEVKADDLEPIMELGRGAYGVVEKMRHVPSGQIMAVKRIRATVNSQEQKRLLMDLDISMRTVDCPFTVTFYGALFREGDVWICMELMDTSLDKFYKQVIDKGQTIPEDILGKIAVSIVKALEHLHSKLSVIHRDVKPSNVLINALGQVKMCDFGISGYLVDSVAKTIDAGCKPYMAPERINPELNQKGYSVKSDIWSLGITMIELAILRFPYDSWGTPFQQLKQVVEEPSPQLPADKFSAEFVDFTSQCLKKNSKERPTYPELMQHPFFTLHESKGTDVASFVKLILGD
Experiment [4] addresses Serine/threonine-protein kinase 3/4 (Homo sapiens, UniProt Q13043+Q13188). As to the kind of experiment: Inhibition of MST1/2 in human HeLa cells lysate pre incubated for 15 mins followed by ATP acyl phosphate probe addition and measured after 10 mins by LC-MS/MS analysis. Format: subcellular.
For experiment [5], the target named is T2, Dual specificity mitogen-activated protein kinase kinase 7 (Homo sapiens) (UniProt O14733).
T2 sequence (whole entry): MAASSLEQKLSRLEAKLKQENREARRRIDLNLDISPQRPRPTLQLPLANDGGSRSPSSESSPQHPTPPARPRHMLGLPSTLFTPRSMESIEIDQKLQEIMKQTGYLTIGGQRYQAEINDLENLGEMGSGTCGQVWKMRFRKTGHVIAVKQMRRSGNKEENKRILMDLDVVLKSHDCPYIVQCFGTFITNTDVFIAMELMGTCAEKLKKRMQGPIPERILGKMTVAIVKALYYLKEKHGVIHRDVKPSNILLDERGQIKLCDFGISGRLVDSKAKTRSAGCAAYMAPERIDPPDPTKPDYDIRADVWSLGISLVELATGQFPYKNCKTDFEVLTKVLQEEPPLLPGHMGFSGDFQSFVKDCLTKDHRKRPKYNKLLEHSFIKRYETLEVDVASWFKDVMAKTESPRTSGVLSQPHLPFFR
As to the kind of experiment: Inhibition of MAP2K7 in human HeLa cells lysate at 10 uM pre incubated for 15 mins followed by ADP acyl phosphate probe addition and measured after 10 mins by LC-MS/MS analysis relative to control. Format: subcellular. The conditions noted are these: time 25.0 min.

Experiment [6] in a line: Inhibition of PRKX/PRKY in human HeLa cells lysate at 50 uM pre incubated for 15 mins followed by ADP acyl phosphate probe addition and measured after 10 mins by LC-MS/MS analysis relative to control. To be noted: 25 min, condition cancer.
Experiment [7] deals with T3, Mixed lineage kinase domain-like protein (Homo sapiens) (UniProt Q8NB16).
T3 sequence (whole entry): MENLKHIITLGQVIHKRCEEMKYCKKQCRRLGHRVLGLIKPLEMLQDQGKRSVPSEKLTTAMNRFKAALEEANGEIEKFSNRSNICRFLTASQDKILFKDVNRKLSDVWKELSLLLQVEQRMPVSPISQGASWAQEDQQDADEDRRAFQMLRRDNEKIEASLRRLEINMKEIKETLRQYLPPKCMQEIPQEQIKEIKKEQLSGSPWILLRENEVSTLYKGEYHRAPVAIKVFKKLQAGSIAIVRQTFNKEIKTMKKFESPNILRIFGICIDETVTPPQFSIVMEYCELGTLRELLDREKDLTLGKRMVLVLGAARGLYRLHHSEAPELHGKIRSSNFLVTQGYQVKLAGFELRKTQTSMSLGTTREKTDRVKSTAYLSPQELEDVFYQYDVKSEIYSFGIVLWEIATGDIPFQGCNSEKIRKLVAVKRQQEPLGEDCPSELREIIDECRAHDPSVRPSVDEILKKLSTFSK
As to the kind of experiment: Inhibition of MLKL in human HeLa cells lysate at 50 uM pre incubated for 15 mins followed by ADP acyl phosphate probe addition and measured after 10 mins by LC-MS/MS analysis relative to control. The conditions noted are these: time 25.0 min. Format: subcellular.

Experiment [8] is described as follows: Inhibition of PCTAIRE2/ICK in human HeLa cells lysate pre incubated for 15 mins followed by ADP acyl phosphate probe addition and measured after 10 mins by LC-MS/MS analysis. It counts as subcellular.

For `CCOc1cc(N2CCC(O)CC2)ccc1Nc1ncc2c(n1)N(C)c1ccccc1C(=O)N2C`, the inhibition at 10 µM in experiment [1] was -0.1%. Further, the inhibition was -4.8% in experiment [2], -9.9% in experiment [5] and -6.7% in experiment [7]. For the same compound, the IC50 in experiment [3], in experiment [4] and in experiment [8] was greater than 50 µM each time. Further, the inhibition at 50 µM in experiment [6] is -27.3%.
